Assay outcomes from PubChem BioAssay.
Yeast lifespan up – extends the lifespan of yeast | inhibition of the nicotinamide effect, % at 10 µM | S. cerevisiae growth with nicotinamide, OD615; deaD strain in restrictive glucose medium | 130,000 compounds, 0.68% hits;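 active means inhibition above a set limit, placed 3 SD over the median of all compounds, cut at about 26% in these data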;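 further: 0% = nicotinamide-treated wells and 100% = cells grown without nicotinamide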
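Test system: DeaD-strain S. cerevisiae / Buffer or medium: restrictive glucose medium / Also added: nicotinamide 1.5 mM / Doses: one concentration, 10 µM, DMSO 0.25% / Schedule: 48 h at 30 °C / Signal: OD615 measurement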
HMGR II inh – E. faecalis class II HMG-CoA reductase inhibition; 190,000 compounds, 0.41% hits; inhibition, % at 10 µM; purified E. faecalis HMGR, NADPH absorbance 340 nm kinetic; AID 1066;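 active means inhibition above a set limit, the median over all tested compounds plus 3 SD, cut at about 9.5% in these data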;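 further: enzyme runs in reverse so mevalonate oxidation gives rising NADPH absorbance; 0% = complete reaction with DMSO and 100% = background rate lacking mevalonate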
RAM network inh – blocks the yeast RAM network. S. cerevisiae dse1pr::URA3 reporter, 5-FOA growth OD615, 2 d; analog-sensitive cbk1-as2 kinase mutant strain. inhibition, % at 50 µM. 190,000 compounds, 1.8% hits. AID 868;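 active means inhibition above a set limit, 3 SD over mean compound inhibition, cut at about 8.4% in these data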;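 further: 0% = DMSO-only wells with no growth and 100% = 10 µM 1-NA-PP1 full growth; inhibition rescues growth on 5-FOA so higher OD means more RAM inhibition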
BB579 growth dn – yeast BB579 growth reduction in restrictive medium | S. cerevisiae BB579 growth, OD615, 48 h | inhibition, % at 10 µM | 140,000 compounds, 0.51% hits;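 active means inhibition above a set limit, 3 SD over the mean compound inhibition, cut at about 44% in these data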
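controls = amphotericin B 10 µg/mL, positive | assay system = DeaD yeast strain BB579 | schedule = 48 h compound exposure at 30 °C after 4 h preincubation | detection = OD615 turbidity measurement | medium = restrictive CSMM-D medium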
INS promoter inh – TRM-6 insulin promoter activity inhibition. 130,000 compounds, 0.9% hits. inhibition, % at 2 µM. TRM-6 cells, insulin promoter-eGFP reporter, imaging; reporter expression induced with tamoxifen;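 active means inhibition above the mean plus 3 SD, with well images judged a real hit on visual review, cut at about 60% in these data, passing the limit was not always enough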
RAM 5-FOA – RAM network inhibitors in efflux-deficient yeast | max inhibition, % | 1,200 tested, under 10 active | shares compounds with RAM network inh | S. cerevisiae efflux-deficient reporter strain, 5-FOA growth OD615, 2 days; call rule not given here;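 further: plate controls were vehicle for no effect and reference inhibitor for full effect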
* marks the source's active call; other numbers are inactive results; · = not tested or not shown. The list is not random: actives were taken first. Their share in the collection is about 3.7%.

SMILES	Yeast lifespan up	HMGR II inh	RAM network inh	BB579 growth dn	INS promoter inh	RAM 5-FOA
Nc1ccc(NC(=O)c2cccs2)c(Cl)c1	-20	-7	1	-8	-100	·
C=C(C)CNC(=S)Nc1nc2c(cc1C(=O)OCC)CCCC2	6	-1	12*	-47	-41	3
O=C(COc1ccccc1)NCC(=O)Nc1cccc(S(=O)(=O)NC2=NCCC2)c1	·	9	0	·	13	·
O=C(c1ccc(C(F)(F)F)cc1)N1CCC(=O)N(C(COCc2ccccc2)Cc2ccccc2)CC1 (stereo not given)	14	-4	26*	-29	-24	2
O=C(Oc1cccc(/C=N/Nc2nc(Nc3ccccc3)nc(N3CCOCC3)n2)c1)c1ccco1	-6	3	2	2	-12	·
CN(C)c1ccc(N=Nc2ccccc2C(=O)OCC(=O)NCC2CCCCC2)cc1	15	3	25*	-27	-7	3
Cc1c(C(=O)N2CCc3ccccc3C2)oc2ccc(S(=O)(=O)N3CCCCCC3)cc12	4	0	6	-37	-19	·
COc1ccc(-c2cc(=O)c3cc(OC)ccc3o2)cc1	·	-6	0	·	·	·
Cc1cc2nc[nH]c2cc1[N+](=O)[O-]	·	-1	1	·	41	·
CC(C)(CO)NC(=O)CC1C(=O)NCCN1Cc1ccc(-c2ccccc2)cc1 (stereo not given)	·	-5	0	·	·	·
Cc1ccc(-n2c(SCC(=O)Nc3cccc(S(=O)(=O)NC4=NCCCCC4)c3)nc3ccccc3c2=O)cc1C	4	-7	12*	-36	·	2
CSc1ccc(Cl)c(C(=O)NCCOc2cc(C(C)C)ccc2C)c1	-1	2	14*	-16	-67	6
C=CCn1c(SCc2cc(C(C)=O)ccc2OCC)nc2ccccc2c1=O	5	-2	16*	-32	-67	3
Cc1ccc2c(c1)cc(CN(Cc1cccnc1)C(=O)NCc1ccccc1)c1nnnn12	-1	-2	0	-25	-21	·
COc1cc(/C=C/C(=O)O)cc(S(=O)(=O)Nc2cccc(SC)c2)c1OC	2	0	1	-19	2	·
CCOc1ccc(N2C(=O)C3C(c4ccccc4F)NN(C(=O)c4ccc(C)cc4)C3C2=O)cc1 (stereo not given)	4	5	2	-31	-243	·
Cn1c(=O)c2cn3ncccc3c2n(C)c1=O	-8	2	0	15	32	·
O=C(Nc1nonc1NC(=O)c1cccs1)c1cccs1	·	-4	2	·	58	·
COc1ccc(/C=C2\SC(=S)N(C(Cc3ccccc3)C(=O)O)C2=O)cc1 (stereo not given)	·	-1	34*	·	·	4
O=C(CN(c1ccccc1)S(=O)(=O)c1ccccc1[N+](=O)[O-])NN=C1CCCCCCC1	-6	1	1	-15	·	·
COc1ccccc1CNC(=O)C(=O)NCC(c1ccco1)N1CCOCC1 (stereo not given)	·	-1	2	·	22	·
Clc1cccc(Cl)c1CSc1nnc(-c2sccc2-n2cccc2)o1	-9	-5	17*	-19	·	3
O=C1COc2ccc(N3C(=O)c4ccccc4C3=O)cc2N1	·	-1	4	·	·	·
O=c1[nH][nH]c(-c2ccccc2)c1C=Nc1ccc(OC(F)(F)F)cc1	·	0	1	·	·	·
Cc1cc(-c2ccccc2)nc(Oc2cccc(C(F)(F)F)c2)c1S(C)(=O)=O	-5	1	5	-11	-30	·
SMILES	Yeast lifespan up	HMGR II inh	RAM network inh	BB579 growth dn	INS promoter inh	RAM 5-FOA
Cc1cccc2[nH]c(SCC(=O)O)nc12	·	-2	0	·	·	·
Cc1ccc(C(=O)O/N=C\c2ccc(N3CCCCC3)c([N+](=O)[O-])c2)cc1	-3	-1	16*	-15	24	3
CCCCNS(=O)(=O)c1ccc(NC(=O)C(Sc2ccccc2)c2ccccc2)cc1 (stereo not given)	3	-9	14*	-19	-11	1
O=S(=O)(NCCc1csc(-c2ccc(C(F)(F)F)cc2)n1)c1ccc2c(c1)OCCO2	0	-10	12*	-22	·	2
O=C(COC(=O)CC(c1ccccc1)c1ccccc1)Nc1ccc(F)c(F)c1	·	-2	12*	·	18	2
C=CCn1cccc(/C=C/C(=O)c2ccc(C(C)(C)C)cc2)c1=S	5	-2	17*	-23	60	8
COc1ccc(CC(=O)Nc2cccc(S(=O)(=O)N3CCCCCC3)c2)cc1OC	2	-3	12*	-31	-11	3
O=C(CSc1cccc(C(F)(F)F)c1)Nc1cc(S(=O)(=O)N2CCCC2)ccc1Cl	11	-4	16*	-51	-44	1
Cc1cc(C)cc(NC(=O)CN2CCN(CCN=CC3=C(O)CC(c4ccc(Cl)cc4)CC3=O)CC2)c1 (stereo not given)	·	-4	1	·	·	·
Cn1nc(C(=O)OCc2ccc(Br)cc2F)c2ccccc2c1=O	·	-8	3	·	-15	·
Cc1ccc(/C=C(\C#N)C(=O)N2CCCC2)c(C)c1	·	-4	0	·	-70	·
Cc1cc(-c2ccccc2)nc(SCC(=O)N2CCCC2)n1	·	-17	2	·	·	·
Oc1c(Br)cc(Br)cc1C=Nc1ccc2c(c1)OCCO2	·	1	-2	·	·	·
O=C(CCCSc1nnc(SCCCC(=O)c2ccc(F)cc2)s1)c1ccc(F)cc1	-5	-5	14*	-27	·	4
O=C(C(Sc1ccccc1)c1ccccc1)N1CCN(c2ccccc2F)CC1 (stereo not given)	0	-9	14*	-62	30	1
CCN(CC)S(=O)(=O)c1cc(NS(=O)(=O)c2c(Cl)cccc2Cl)ccc1C	28*	-2	14*	-52	-46	2
COc1nc2ccc(C)cc2cc1-c1noc(-c2ccccc2)n1	-26	-2	12*	-53	-31	3
Cc1ccc(-n2ncc3c(SCc4ccccc4)ncnc32)cc1	8	-1	12*	-43	-9	3
COc1ccc(CNc2oc(-c3cccc4ccccc34)nc2C#N)cc1	-6	-6	15*	-31	36	3
O=[N+]([O-])c1cc2c(cc1/C=N/NS(=O)(=O)c1ccc(Br)cc1)OCO2	·	-1	7	·	·	·
O=C(CSc1nc(-c2ccco2)cc(C(F)(F)F)n1)NCCc1ccccc1	-3	-2	14*	-19	-209	2
COCCNC(=O)c1cc2cc(Cl)cc(Cl)c2oc1=O	·	-4	4	·	·	·
